In ChEMBL document CHEMBL3259541, “Synthesis and biological evaluation of antimetastatic agents predicated upon dihydromotuporamine C and its carbocyclic derivatives” (J Med Chem, 2014):
The source made the active and inactive calls. No cut-off for these calls is given here.

Experiments:
[1] = Toxicity in immune-compromised mouse compound treated ip 5 days per week for 2 weeks; format: organism-based; settings: in vivo
Mus musculus [2] = assay: Toxicity in immune-compromised mouse assessed as adverse event at 2.5 mg/kg,ip 5 days per week for 2 weeks; format: organism-based; parameters: dose 2.5 mg/kg; settings: in vivo
L3.6pl [3] = assay: Antimetastatic activity against human L3.6PL cells injected into pancreas of immune-compromised mouse assessed as liver micrometastasis at 2.5 mg/kg,ip 5 days per week for 2 weeks after 7 days of tumor cells inoculation by microscopically; format: functional, organism-based; parameters: dose 2.5 mg/kg
Procedure, shortened: (§1)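 Nu/nu mice engrafted with human L3.6pl pancreatic tumor cells; vehicle or compound given ip 5 days/week for 2 weeks (10 injections; 2.50 mg/kg for one agent, 2.66 mg/kg equimolar for the other), n=7 per group. Livers collected at termination; micrometastasis incidence and size scored macroscopically and on sections by H&E, human Ki67 and human cytokeratin-18 immunohistochemistry.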

L3.6pl [4] = assay: Effect on intracellular ceramide population in human L3.6PL cells assessed as sphingomyelin N16:0 level measured per mg of protein at 0.6 uM after 48 hrs incubation by mass spectrometry analysis (reference value: 3.21 +/- 0.90 nmol); format: functional
L3.6pl [5] = assay: Effect on intracellular ceramide population in human L3.6PL cells assessed as sphingomyelin N18:1 level measured per mg of protein at 0.6 uM after 48 hrs incubation by mass spectrometry analysis (reference value: 0.08 +/- 0.02 nmol); format: functional
L3.6pl [6] = assay: Effect on intracellular ceramide population in human L3.6PL cells assessed as sphingomyelin N22:1 level measured per mg of protein at 0.6 uM after 48 hrs incubation by mass spectrometry analysis (reference value: 0.23 +/- 0.07 nmol); format: functional
L3.6pl [7] = assay: Effect on intracellular ceramide population in human L3.6PL cells assessed as sphingomyelin N24:1 level measured per mg of protein at 0.6 uM after 48 hrs incubation by mass spectrometry analysis (reference value: 0.85 +/- 0.38 nmol); format: functional
L3.6pl [8] = assay: Effect on intracellular ceramide population in human L3.6PL cells assessed as sphingomyelin N26:1 level measured per mg of protein at 0.6 uM after 48 hrs incubation by mass spectrometry analysis (reference value: 0.01 +/- 0.00 nmol); format: functional
L3.6pl [9] = assay: Effect on intracellular ceramide population in human L3.6PL cells assessed as ceramide N22:1 level measured as contribution to total ceramide population at 0.6 uM after 48 hrs incubation by mass spectrometry analysis relative to untreated control
L3.6pl [10] = assay: Antimetastatic activity against human L3.6PL cells injected into pancreas of immune-compromised mouse assessed as liver micrometastasis at 2.5 mg/kg,ip 5 days per week for 2 weeks after 7 days of tumor cells inoculation by Hematoxylin and eosin staining
L3.6pl [11] = assay: Antimetastatic activity against human L3.6PL cells injected into pancreas of immune-compromised mouse assessed as liver micrometastasis at 2.5 mg/kg,ip 5 days per week for 2 weeks after 7 days of tumor cells inoculation by human Ki67 immunohistochemical staining
Mus musculus [12] = assay: Toxicity in immune-compromised mouse assessed as adverse event at 2.66 mg/kg,ip 5 days per week for 2 weeks; format: organism-based; parameters: dose 2.66 mg/kg; settings: in vivo
L3.6pl [13] = assay: Antimetastatic activity against human L3.6PL cells injected into pancreas of immune-compromised mouse assessed as liver micrometastasis at 2.66 mg/kg,ip 5 days per week for 2 weeks after 7 days of tumor cells inoculation by microscopically; format: functional, organism-based; parameters: dose 2.66 mg/kg; procedure, shortened: as §1
L3.6pl [14] = assay: Antimigratory activity against human L3.6PL cells assessed as cell migration inhibition after 48 hrs incubation by wound healing assay in presence of 250 uM aminoguanidine treated 24 hrs prior compound addition; format: functional, cell-based
L3.6pl [15] = assay: Antimetastatic activity against human L3.6PL cells injected into pancreas of immune-compromised mouse assessed as liver micrometastasis at 2.66 mg/kg,ip 5 days per week for 2 weeks after 7 days of tumor cells inoculation by Hematoxylin and eosin staining
L3.6pl [16] = assay: Antimetastatic activity against human L3.6PL cells injected into pancreas of immune-compromised mouse assessed as liver micrometastasis at 2.66 mg/kg,ip 5 days per week for 2 weeks after 7 days of tumor cells inoculation by human Ki67 immunohistochemical staining

SMILES	MTD at 2 weeks [1]	Activity (Mus musculus [2])	Activity (L3.6pl [3])	Activity (L3.6pl [4])	Activity (L3.6pl [5])	Activity (L3.6pl [6])	Activity (L3.6pl [7])	Activity (L3.6pl [8])	fold change (FC) (L3.6pl [9])	Activity (L3.6pl [10])	Activity (L3.6pl [11])	Activity (Mus musculus [12])	Activity (L3.6pl [13])	inhibition (L3.6pl [14])	Activity (L3.6pl [15])	Activity (L3.6pl [16])
Cl.NCCCNCCCN1CCCCCCCCCCCCCC1	2.5 mg/kg	Non-toxic	inactive	4.01 nmol	0.13 nmol	0.26 nmol	0.99 nmol	0.01 nmol	2.8	inactive	inactive	–	–	–	–	–
Cl.NCCCNCCCNCC1CCCCCCCCCCCCCC1	–	–	–	4.36 nmol	0.14 nmol	0.3 nmol	1.1 nmol	0.01 nmol	–	–	–	Non-toxic	Active	Dose-dependent effect	Active	Active
